Each structure is given as a SMILES string. Calls of active or inactive are those of the source. The calls are words filed in the database; no cut-off is given here.

The nature of series [1]: AUC last in Swiss albino mouse at 1 mg/kg, iv measured upto 24 hrs by LC/MS/MS analysis. It counts as ADME, organism-based. The note with it: in vivo. The procedure, abridged:
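Male Swiss albino mice. […] Blood was taken into K2EDTA from three mice per time point, from 0 to 24 h. Plasma was precipitated with acetonitrile and analysed by LC/MS/MS (LLOQ 1.138 ng/mL).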

The target of series [2] is T1, Mitogen-activated protein kinase kinase kinase kinase 2 (Homo sapiens, UniProt Q12851).
T1 sequence (Q12851 whole entry): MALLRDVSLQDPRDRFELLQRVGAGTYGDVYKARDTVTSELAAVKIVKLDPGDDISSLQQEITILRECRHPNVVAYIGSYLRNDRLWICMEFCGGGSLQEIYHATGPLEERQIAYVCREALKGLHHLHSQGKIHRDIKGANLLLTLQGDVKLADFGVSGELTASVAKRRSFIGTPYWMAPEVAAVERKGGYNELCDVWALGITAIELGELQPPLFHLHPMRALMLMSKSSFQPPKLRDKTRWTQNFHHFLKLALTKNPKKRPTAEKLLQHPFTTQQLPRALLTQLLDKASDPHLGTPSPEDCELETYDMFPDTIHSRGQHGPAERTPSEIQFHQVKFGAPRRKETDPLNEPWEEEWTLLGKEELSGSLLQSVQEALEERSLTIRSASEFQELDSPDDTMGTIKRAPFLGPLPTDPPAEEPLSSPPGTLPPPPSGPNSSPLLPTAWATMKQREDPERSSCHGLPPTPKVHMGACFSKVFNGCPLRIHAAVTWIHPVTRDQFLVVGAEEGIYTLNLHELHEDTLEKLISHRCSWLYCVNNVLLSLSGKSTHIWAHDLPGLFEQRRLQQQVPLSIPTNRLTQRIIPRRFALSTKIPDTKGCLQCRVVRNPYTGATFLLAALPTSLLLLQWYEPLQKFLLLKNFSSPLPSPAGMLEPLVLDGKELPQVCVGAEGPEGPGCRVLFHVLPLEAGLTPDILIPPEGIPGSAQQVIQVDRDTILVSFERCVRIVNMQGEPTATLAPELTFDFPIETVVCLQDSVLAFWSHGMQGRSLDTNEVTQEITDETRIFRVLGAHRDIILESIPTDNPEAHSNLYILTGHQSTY
As to the kind of experiment: Inhibition of MAP4K2 (unknown origin) Lys1 labeling site by KiNativ Profiling analysis.

Series [3] has as its target T2, Mitogen-activated protein kinase kinase kinase 7 (Homo sapiens, UniProt O43318).
T2 sequence (O43318 whole entry): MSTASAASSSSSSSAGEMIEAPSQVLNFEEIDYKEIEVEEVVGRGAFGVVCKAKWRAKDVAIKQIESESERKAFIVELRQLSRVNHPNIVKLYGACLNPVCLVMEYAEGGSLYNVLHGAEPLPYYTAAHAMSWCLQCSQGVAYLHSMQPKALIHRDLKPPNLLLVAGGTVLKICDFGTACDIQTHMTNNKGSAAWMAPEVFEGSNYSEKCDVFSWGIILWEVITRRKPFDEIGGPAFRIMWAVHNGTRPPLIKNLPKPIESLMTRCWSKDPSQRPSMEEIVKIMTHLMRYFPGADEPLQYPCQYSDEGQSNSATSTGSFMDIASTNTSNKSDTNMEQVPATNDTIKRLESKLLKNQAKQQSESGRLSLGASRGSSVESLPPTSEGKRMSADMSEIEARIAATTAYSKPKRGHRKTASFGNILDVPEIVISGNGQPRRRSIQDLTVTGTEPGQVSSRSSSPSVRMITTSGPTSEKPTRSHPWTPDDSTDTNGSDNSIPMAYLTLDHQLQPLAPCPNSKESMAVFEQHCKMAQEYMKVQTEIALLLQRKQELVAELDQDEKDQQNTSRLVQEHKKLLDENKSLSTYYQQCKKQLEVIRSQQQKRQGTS
The series can be described thus: Inhibition of TAK1 (unknown origin) Lys2 labeling site by KiNativ Profiling analysis.

Series [4] deals with T3, Aurora kinase A (Homo sapiens) (UniProt O14965).
T3 sequence (whole entry): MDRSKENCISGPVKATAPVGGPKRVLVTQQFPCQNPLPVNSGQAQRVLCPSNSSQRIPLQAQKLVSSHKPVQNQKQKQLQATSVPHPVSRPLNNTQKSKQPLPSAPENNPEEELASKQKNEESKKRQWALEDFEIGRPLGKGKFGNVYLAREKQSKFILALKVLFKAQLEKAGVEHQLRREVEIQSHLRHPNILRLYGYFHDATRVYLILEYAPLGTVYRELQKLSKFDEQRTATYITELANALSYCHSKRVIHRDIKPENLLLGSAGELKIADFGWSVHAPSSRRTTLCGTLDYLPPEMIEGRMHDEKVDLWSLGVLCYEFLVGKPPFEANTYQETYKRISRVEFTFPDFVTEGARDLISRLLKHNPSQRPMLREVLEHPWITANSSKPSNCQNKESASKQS
The series can be described thus: Inhibition of AurA ATP Loop labeling site in human A-375 cells at 0.05 uM by KiNativ Profiling analysis relative to control. It counts as cell-based.

Series [5] has as its target STE20-like serine/threonine-protein kinase (Homo sapiens) (UniProt Q9H2G2). The series can be described thus: Inhibition of SLK Lys1 labeling site in human A-375 cells at 0.05 uM by KiNativ Profiling analysis relative to control. It counts as cell-based.
For series [6], the target named is T4, Mitogen-activated protein kinase kinase kinase kinase 2 (Homo sapiens) (UniProt Q12851).
T4 sequence (whole entry): T1 sequence (Q12851 whole entry)
As to the kind of experiment: Inhibition of MAP4K2 Lys1 labeling site in human A-375 cells at 0.5 uM by KiNativ Profiling analysis relative to control. It counts as cell-based.

The target in series [7] is T5, Mitogen-activated protein kinase kinase kinase 7 (Homo sapiens) (UniProt O43318).
T5 sequence (whole entry): T2 sequence (O43318 whole entry)
As to the kind of experiment: Inhibition of TAK1 Lys2 labeling site in human A-375 cells at 0.5 uM by KiNativ Profiling analysis relative to control. Type of series: cell-based.

The subject of series [8] is MEF. As to the kind of experiment: Inhibition of IL-1 induced p38 MAPK phosphorylation level in TAK1 deficient mouse MEF cells incubated for 1 hr followed by IL-1 stimulation by Western blot analysis. Type of series: functional, cell-based. The following applies: dose <= 500.0 nM. The procedure, abridged:
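WT and TAK1-null MEFs were grown in DMEM with 10% FBS and held in 0.1% FBS for 16 h. Compound was added 1 h before mouse IL-1α (5 ng/mL, 10 min). Cells were lysed in ice-cold buffer and extracts cleared at 16000g. Phospho-p38 was detected by Western blot.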
(In general: A western blot detects proteins with antibodies after separation by electrophoresis.)

Series [9] relates to MEF. The series can be described thus: Inhibition of TGF-beta induced p38 MAPK phosphorylation level in TAK1 deficient mouse MEF cells incubated for 1 hr followed by TGF-beta stimulation by Western blot analysis. Type of series: functional, cell-based. The note with it: dose <= 500.0 nM. The procedure, abridged:
(§1)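 In serum-starved WT and TAK1–/– MEFs (0.1% FBS, 16 h), inhibitor was added 1 h before TGFβ (50 pM, 45 min). Cleared lysates were immunoblotted for phospho-SMAD2 and phospho-p38.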

Series [10] deals with MEF. The series can be described thus: Inhibition of TGF-beta induced SMAD2 phosphorylation level in TAK1 deficient mouse MEF cells at upto 500 nM incubated for 1 hr followed by TGF-beta stimulation by Western blot analysis. Type of series: functional, cell-based. The essentials:
as §1

For series [11], the target named is Mitogen-activated protein kinase kinase kinase kinase 4 (Homo sapiens, UniProt O95819). The series can be described thus: Inhibition of ZC1 Lys2 labeling site in human Huh-7 cell lysate at 1 uM by KiNativ Profiling analysis relative to control. Type of series: subcellular.
Sequence of Mitogen-activated protein kinase kinase kinase kinase 4 (O95819 2-1239 limits assumed): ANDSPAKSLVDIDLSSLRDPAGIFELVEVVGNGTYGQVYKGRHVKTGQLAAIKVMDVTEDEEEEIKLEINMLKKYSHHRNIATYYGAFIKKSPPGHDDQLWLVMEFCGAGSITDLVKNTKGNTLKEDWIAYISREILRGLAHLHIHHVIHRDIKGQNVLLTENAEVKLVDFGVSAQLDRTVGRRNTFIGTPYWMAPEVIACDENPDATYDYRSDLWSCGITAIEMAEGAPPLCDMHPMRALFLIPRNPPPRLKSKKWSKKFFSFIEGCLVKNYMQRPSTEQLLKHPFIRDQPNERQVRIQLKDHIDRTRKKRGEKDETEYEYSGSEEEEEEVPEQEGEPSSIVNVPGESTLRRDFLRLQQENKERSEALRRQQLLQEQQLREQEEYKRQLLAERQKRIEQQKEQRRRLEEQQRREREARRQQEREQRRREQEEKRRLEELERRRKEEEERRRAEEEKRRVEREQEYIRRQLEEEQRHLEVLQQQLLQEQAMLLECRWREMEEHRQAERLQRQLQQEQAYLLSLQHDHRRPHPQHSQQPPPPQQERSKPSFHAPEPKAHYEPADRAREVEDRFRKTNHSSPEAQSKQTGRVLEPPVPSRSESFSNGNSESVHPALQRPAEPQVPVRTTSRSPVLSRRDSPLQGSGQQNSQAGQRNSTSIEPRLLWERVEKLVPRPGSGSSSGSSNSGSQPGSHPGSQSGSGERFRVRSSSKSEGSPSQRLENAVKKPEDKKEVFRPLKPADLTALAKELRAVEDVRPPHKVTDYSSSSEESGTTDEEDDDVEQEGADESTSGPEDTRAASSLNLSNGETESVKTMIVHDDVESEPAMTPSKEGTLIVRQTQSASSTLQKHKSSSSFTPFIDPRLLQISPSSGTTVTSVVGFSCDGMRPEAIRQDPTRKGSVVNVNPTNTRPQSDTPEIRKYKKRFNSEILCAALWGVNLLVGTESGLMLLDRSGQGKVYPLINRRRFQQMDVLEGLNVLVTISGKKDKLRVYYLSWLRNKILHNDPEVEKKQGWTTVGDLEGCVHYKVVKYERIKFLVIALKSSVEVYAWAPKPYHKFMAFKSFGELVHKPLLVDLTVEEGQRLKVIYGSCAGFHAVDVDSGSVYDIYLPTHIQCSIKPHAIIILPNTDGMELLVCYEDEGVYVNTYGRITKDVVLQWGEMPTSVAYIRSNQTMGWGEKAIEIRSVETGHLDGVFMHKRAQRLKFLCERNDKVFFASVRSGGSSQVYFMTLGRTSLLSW

Sequence of STE20-like serine/threonine-protein kinase (Homo sapiens) (Q9H2G2 whole entry, looked up): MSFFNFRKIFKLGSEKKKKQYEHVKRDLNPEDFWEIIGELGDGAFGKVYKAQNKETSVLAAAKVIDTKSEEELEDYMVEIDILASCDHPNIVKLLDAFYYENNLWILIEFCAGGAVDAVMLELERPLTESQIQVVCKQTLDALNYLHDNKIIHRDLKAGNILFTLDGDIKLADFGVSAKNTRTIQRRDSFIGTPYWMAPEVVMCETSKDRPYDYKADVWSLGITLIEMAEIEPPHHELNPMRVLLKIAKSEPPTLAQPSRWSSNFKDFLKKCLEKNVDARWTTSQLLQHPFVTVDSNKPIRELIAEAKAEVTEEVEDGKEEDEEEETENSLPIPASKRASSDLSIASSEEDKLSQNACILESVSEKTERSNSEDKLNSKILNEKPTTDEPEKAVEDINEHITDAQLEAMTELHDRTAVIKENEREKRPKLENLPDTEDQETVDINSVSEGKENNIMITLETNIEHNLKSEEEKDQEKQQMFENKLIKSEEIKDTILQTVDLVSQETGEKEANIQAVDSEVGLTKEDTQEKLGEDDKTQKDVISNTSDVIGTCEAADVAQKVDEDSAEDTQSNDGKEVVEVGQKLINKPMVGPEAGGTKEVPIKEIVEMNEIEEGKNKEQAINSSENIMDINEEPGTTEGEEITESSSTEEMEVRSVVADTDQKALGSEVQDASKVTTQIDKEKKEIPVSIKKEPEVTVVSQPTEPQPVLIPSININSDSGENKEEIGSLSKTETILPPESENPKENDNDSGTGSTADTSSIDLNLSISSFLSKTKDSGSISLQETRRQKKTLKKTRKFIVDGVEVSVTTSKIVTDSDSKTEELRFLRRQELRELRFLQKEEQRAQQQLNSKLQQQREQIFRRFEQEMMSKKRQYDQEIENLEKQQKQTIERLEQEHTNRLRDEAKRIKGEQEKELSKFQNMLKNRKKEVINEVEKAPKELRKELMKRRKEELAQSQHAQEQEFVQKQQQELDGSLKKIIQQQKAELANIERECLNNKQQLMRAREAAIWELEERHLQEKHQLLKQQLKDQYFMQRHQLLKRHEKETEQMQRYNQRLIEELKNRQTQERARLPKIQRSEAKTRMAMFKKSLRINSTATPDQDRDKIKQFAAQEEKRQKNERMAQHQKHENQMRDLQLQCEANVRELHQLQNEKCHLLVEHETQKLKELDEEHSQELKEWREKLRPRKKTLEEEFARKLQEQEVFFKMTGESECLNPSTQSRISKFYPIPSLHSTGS

What is called IC50 is the concentration needed to halve the response being measured. A high value points to weaker potency. For orientation: inhibition means the percentage by which the read-out fell short of the control. As for `CCN1CCN(Cc2ccc(NC(=O)c3ccc(C)c(/C=C/c4cnc5[nH]ccc5c4OC)c3)cc2C(F)(F)F)CC1`, in series [1], the AUClast turned out to be 403 ng·h/mL. Further, the IC50 was 98 nM in series [2] and 41 nM in series [3]. Also, the inhibition in [4] worked out at 14.1%; in series [5], 2.2%.
Compound `CCN1CCN(Cc2ccc(NC(=O)c3ccc(C)c(Oc4ccnc5[nH]ccc45)c3)cc2C(F)(F)F)CC1` yielded an AUClast in [1] of 195 ng·h/mL. The inhibition in series [6] was greater than 99.5%; in [7], 97.1%; in the series with MEF [8] it was “Dose-Dependent Effect”; with MEF [9], “Dose-Dependent Effect”; in series [4], 32.5%; in series [5], 13%. The compound also returned a half-inhibitory concentration (IC50) in series [3] of 149 nM. The inhibition entry in the series on MEF [10] is “Active”.
Consider `CNc1cc(Oc2cc(C(=O)Nc3cc(-n4cnc(C)c4)cc(C(F)(F)F)c3)ccc2C)ncn1`, for which the inhibition in series [6] was 79.7%; in series [7], 29.3%; in series [11], 24.1%; with MEF [8], “Dose-Dependent Effect”; in the series with MEF [9], “Dose-Dependent Effect”. Further, the IC50 in series [2] is 129 nM; in series [3] it was greater than 1110 nM. In addition, the inhibition entry with MEF [10] is “inactive”.
For the compound `CNc1cc(Oc2cc(C(=O)Nc3cc(N4CCN(C)CC4)cc(C(F)(F)F)c3)ccc2C)ncn1`, the inhibition was 85.3% in series [6]; 7% in [7]; 2.7% in series [11]; “Dose-Dependent Effect” in the series on MEF [8]; “Dose-Dependent Effect” in the series with MEF [9]. Besides, the IC50 in series [2] was 37.2 nM; in series [3] it was 2700 nM. Further, the inhibition entry in the series with MEF [10] was “inactive”.

Source of the values: ChEMBL document CHEMBL5696442, “Discovery of type II inhibitors of TGFβ-activated kinase 1 (TAK1) and mitogen-activated protein kinase kinase kinase kinase 2 (MAP4K2)” (J Med Chem, 2015).
